In experiment [1] the target is NAD(P)H dehydrogenase [quinone] 1 (Homo sapiens) (UniProt P15559). The experiment is described as follows: NADH oxidation is used as a measure metabolism since 1 mol of NADH is oxidized for each mole of compound that is reduced. It counts as functional.
A further experiment concerns BE-NQ. In words: Cytotoxicity against BE human colon carcinoma cell lines BE-NQ( high NQO1 activity). Type of experiment: functional, cell-based. Put shortly:
(§1)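 MTT assay in BE colon carcinoma cells, wild-type (BE-WT) or stably transfected with human NQO1 cDNA (BE-NQ). Cells grown in MEM/10% FBS at 37 °C, 5% CO2, plated at (1–2) × 10^4 cells/mL and attached 16 h. Drug exposure 2 h, then drug-free medium for 5–7 days. MTT for 4 h, formazan dissolved in DMSO, A550. IC50 taken from % control versus concentration plots.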

A further experiment deals with BE-WT. The experiment is described as follows: Cytotoxicity against BE human colon carcinoma cell lines BE-WT(No NQO1 activity). It counts as functional, cell-based. In short, it runs like this: as §1
Experiment [2] deals with NAD(P)H dehydrogenase [quinone] 1 (Homo sapiens) (UniProt P15559). In words: Ability to inactivate Recombinant human NQO1. It counts as functional. The arrangement: concentration or dose not given beside the values. Put shortly: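 Recombinant hNQO1 (1–2 µg) preincubated 30 min at 22 °C with 10 µM indolequinone, with or without 100 µM NADH, in 25 mM Tris-HCl pH 7.4 + 2 mg/mL Tween-20. Reaction stopped with cold Tris-HCl/250 mM sucrose. Residual activity measured as reduction of 40 µM DPIP with 200 µM NADH (0.7 mg/mL BSA) at 600 nm for 30 s. Reported as % remaining, +NADH versus −NADH.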

In ChEMBL document CHEMBL1134780, “Indolequinone antitumor agents: correlation between quinone structure and rate of metabolism by recombinant human NAD(P)H:quinone oxidoreductase. Part 2” (J Med Chem, 2001) one finds Metabolism, IC50 and Enzyme activity data, which are given here for 36 compounds.

Chain of NAD(P)H dehydrogenase [quinone] 1 (Homo sapiens) (P15559 whole entry): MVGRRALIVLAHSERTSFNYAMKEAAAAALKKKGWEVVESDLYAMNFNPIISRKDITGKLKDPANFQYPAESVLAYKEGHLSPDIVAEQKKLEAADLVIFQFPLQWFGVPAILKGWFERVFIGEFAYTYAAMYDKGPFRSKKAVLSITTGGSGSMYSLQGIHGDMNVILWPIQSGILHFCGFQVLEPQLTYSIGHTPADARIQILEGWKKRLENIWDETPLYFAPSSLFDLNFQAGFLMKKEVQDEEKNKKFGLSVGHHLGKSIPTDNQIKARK

In general, IC50 refers to the concentration that inhibits the measured activity by half. Regarding `COC1=CC(=O)c2c(c(COc3ccc([N+](=O)[O-])cc3F)c(C)n2C)C1=O`, the Metabolism in experiment [1] was found to be 0.05 µM/min/mg. The figures for the IC50 in the experiment with BE-NQ and in the experiment with BE-WT were 1.2 µM and 1.5 µM, respectively. Further, the Enzyme activity in experiment [2] worked out at 0%.
Take `COC1=CC(=O)c2[nH]c(C)c(C(C)O)c2C1=O` (centres undefined): the Metabolism in experiment [1] turned out to be 27.7 µM/min/mg.
In experiment [1], `COC1=CC(=O)c2c(c(COc3ccc([N+](=O)[O-])cc3)cn2C)C1=O` gave a Metabolism of 0.29 µM/min/mg. Besides, the IC50 came to 0.44 µM in the experiment with BE-NQ and 1.05 µM in the experiment with BE-WT. Further, the Enzyme activity in experiment [2] is 52%.
`CCOC(=O)c1c2c(n(CCN3CCOCC3)c1C)C(=O)C(C)=C(OC)C2=O` returned a Metabolism in experiment [1] of 39.4 µM/min/mg.
Turning to `CCOC(=O)c1c2c(n(-c3ccccc3)c1C)C(=O)C=C(OC)C2=O`, in experiment [1], the Metabolism was found to be 16.4 µM/min/mg.
For `Cc1c(C(C)O)c2c(n1C)C(=O)C=C(N1CCOCC1)C2=O` (centres undefined), in experiment [1], the Metabolism came to 0.27 µM/min/mg.
On the same count and under the same terms, then `COC1=CC(=O)c2c(c(CO)c(C)n2C2CC2)C1=O`, with 14 µM/min/mg.
Still for that read-out and setting: then `COC1=C(C)C(=O)c2c(c(CO)c(C)n2-c2ccccc2)C1=O`, with 3 µM/min/mg.
`COC1=CC(=O)c2c(c(CO)cn2C)C1=O` gave a Metabolism in experiment [1] of 13.6 µM/min/mg. Besides, the half-maximal inhibitory concentration (IC50) in the experiment on BE-NQ and in the experiment on BE-WT was greater than 50 µM in each case. Also, the Enzyme activity in experiment [2] was found to be 96%.
For `COC(=O)c1c2c(n(C)c1C)C(=O)C(C)=C(OC)C2=O`, the Metabolism in experiment [1] was 13.7 µM/min/mg.
With `CN1CCN(C2=CC(=O)c3c(c(CO)c(-c4ccccc4)n3C)C2=O)CC1`, the Metabolism in experiment [1] is 0.15 µM/min/mg.
`CCOC(=O)CNC(=O)OCc1c2c(n(C)c1C)C(=O)C=C(OC)C2=O` returned a Metabolism in experiment [1] of 0.11 µM/min/mg. Moreover, the IC50 came to 3.2 µM in the experiment with BE-NQ and 3.8 µM in the experiment with BE-WT. The Enzyme activity in experiment [2] is 19%.
For `COC1=CC(=O)c2c(c(COc3cc([N+](=O)[O-])ccc3OC)c(C)n2C)C1=O`, in that order: 0.05 µM/min/mg, 6.5 µM, 34.4 µM and 13%.
Consider `CCOC(=O)c1c2c(n(C)c1-c1ccc3ccccc3c1)C(=O)C=C(OC)C2=O`, for which the Metabolism in experiment [1] amounted to 0.23 µM/min/mg. Also, the IC50 with BE-NQ was greater than 50 µM; in the experiment with BE-WT, 49 µM.
The like results for `CCOC(=S)SCc1c2c(n(C)c1C)C(=O)C=C(OC)C2=O` were, in that order, 1.1 µM/min/mg, greater than 50 µM and greater than 50 µM.
For `CCCn1c(C)c(CO)c2c1C(=O)C(C)=C(OC)C2=O`, the Metabolism in experiment [1] stood at 1.7 µM/min/mg.
On the same count and under the same terms, then `COC1=CC(=O)c2c(c(COc3ccccc3)c(C)n2C)C1=O`, with 0.28 µM/min/mg.
In the case of `CCCn1c(C)c(C(=O)OCC)c2c1C(=O)C(C)=C(OC)C2=O`, the Metabolism in experiment [1] worked out at 18.6 µM/min/mg.
In turn, `COC1=CC(=O)c2[nH]c(C)c(C(C)=O)c2C1=O` came in with a Metabolism in experiment [1] of 29.8 µM/min/mg.
The same measure, in the same setting: then `COC1=CC(=O)c2c(c(CO)c(C)n2-c2ccc(F)cc2)C1=O`, with 9.2 µM/min/mg.
In the case of `COC1=CC(=O)c2c(c(COC(C)=O)c(C)n2C)C1=O`, the Enzyme activity in experiment [2] is 0%.
In turn, `CCOC(=O)c1c2c(n(C3CC3)c1C)C(=O)C=C(OC)C2=O` showed a Metabolism in experiment [1] of 36.6 µM/min/mg.
In turn, `COC1=CC(=O)c2c(c(COC(=O)Cc3ccc(-c4ccccc4)cc3)c(C)n2C)C1=O` showed a Metabolism in experiment [1] of 0.09 µM/min/mg. Besides, the concentration for half-maximal inhibition (IC50) in the experiment with BE-NQ was found to be 5.1 µM; in the experiment with BE-WT, 5.5 µM. Besides, the Enzyme activity in experiment [2] was determined as 0%.
The compound `COC1=CC(=O)c2c(c(C(C)O)c(C)n2C)C1=O` (centres undefined) gave a Metabolism in experiment [1] of 10.4 µM/min/mg.
With `COC1=CC(=O)c2c(c(COc3ccc([N+](=O)[O-])cc3OC)c(C)n2C)C1=O`, the Metabolism in experiment [1] is 0.05 µM/min/mg. Also, the 50% inhibitory concentration (IC50) amounted to 0.51 µM with BE-NQ and 1.5 µM in the experiment with BE-WT.
`COC1=C(C)C(=O)c2c(c(CO)c(C)n2CCN2CCOCC2)C1=O` came in with a Metabolism in experiment [1] of 7.6 µM/min/mg.
On the same count and under the same terms, next, `CCCn1c(C)c(C(=O)OCC)c2c1C(=O)C=C(OC)C2=O`: 77.6 µM/min/mg.
Still for that read-out and setting: next, `CCOC(=O)c1c2c(n(-c3ccc(F)cc3)c1C)C(=O)C=C(OC)C2=O`: 3.9 µM/min/mg.
For `COC1=CC(=O)c2c(c(COc3ccc(NC(C)=O)cc3)c(C)n2C)C1=O`, the Metabolism in experiment [1] was found to be 0.38 µM/min/mg. For the same compound, the results for the IC50 in the experiment on BE-NQ and in the experiment on BE-WT were 6.6 µM and 10.3 µM, respectively.
Take `CCCn1c(C)c(CO)c2c1C(=O)C=C(OC)C2=O`: the Metabolism in experiment [1] was 1.3 µM/min/mg.
On the same count and under the same terms, then `CCc1c(CO)c2c(n1Cc1ccccc1)C(=O)C=C(OC)C2=O`, with 0.9 µM/min/mg.
On the same count and under the same terms, next, `CCOC(=O)c1c2c(n(-c3ccccc3)c1C)C(=O)C(C)=C(OC)C2=O`: 7.9 µM/min/mg; `CCc1c(C(=O)OC)c2c(n1Cc1ccccc1)C(=O)C=C(OC)C2=O`: 9.3 µM/min/mg.
On the same count and under the same terms, next, `COC1=CC(=O)c2c(c(CO)c(C)n2-c2ccccc2)C1=O`: 6 µM/min/mg.
As for `COC1=CC(=O)c2c(c(CO)c(-c3ccc4ccccc4c3)n2C)C1=O`, the Metabolism in experiment [1] worked out at 4 µM/min/mg. Besides, the concentration for half-maximal inhibition (IC50) in the experiment with BE-NQ and with BE-WT was greater than 50 µM in each case.
The compound `COC1=C(C)C(=O)c2c(c(CO)c(C)n2C)C1=O` had a Metabolism in experiment [1] of 3.8 µM/min/mg.
